From PubChem BioAssay
Records with an inconclusive call do not appear. Active and inactive are the calls of the source.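 Rule for the calls, unless noted: active = viability increase at or above a cutoff of the median across tested compounds plus 3 SD (cut at about 8.5% in these data, passing the limit was not always enough); inconclusive = some gains above the cutoff, reason not given; inactive = the rest.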

Experiments:
[1] = OD615 S. cerevisiae growth inhibition, permissive medium, pilot counter-assay, permissive growth control for S. cerevisiae lifespan shortening project (AID 705;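 active = growth inhibition above 25% in both replicates, a cutoff set 3 SD above the mean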); conditions: OD615, 24 h, at 10 µM, active compounds read high
Outline: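 System: S. cerevisiae with engineered DeaD lifespan system / Measured by: absorbance (optical density) at 615 nm / Read-out: reduction in yeast growth (OD615) / Times: 4 h cell pre-growth, 24 h exposure at 30 °C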

[2] = Restrictive medium S. cerevisiae growth inhibition, OD615, pilot screen of yeast lifespan reduction project, restrictive growth control (AID 706;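 active = growth inhibition above a set limit, 3 SD over mean compound inhibition, in both replicates, cut at about 43% in these data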;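 note: modified DeaD lifespan yeast strain shifted to restrictive glucose medium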); conditions: OD615, 48 h, at 10 µM, active compounds read high
Outline: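 System: Engineered S. cerevisiae DeaD strain | Buffer or medium: Glucose-based CSMM-D restrictive medium | Schedule: 4 h pre-incubation, 48 h exposure at 30 °C | Technique: Optical density at 615 nm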

[3] = viability gain of MRP-1-high H69AR cells under doxorubicin, pilot screen, MRP-1 activator project, CellTiter-Glo, duplicate (AID 807); conditions: H69AR viability with doxorubicin, CellTiter-Glo luminescence; at 10 µM; active compounds read high;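 note: compound pretreatment 18-22 h then 72 h combined with doxorubicin; 0% = doxorubicin alone and 100% = vehicle without doxorubicin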
[4] = growth suppression of beta-catenin knockout HCT116, pilot screen, human colon tumor cells (AID 823;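 active = cell viability at or below a set limit in both duplicate runs, the limit being the all-compound median minus 4 SD, cut at about 23% in these data, passing the limit was not always enough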;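 note: 0% = wells killed by 20 µM Hyamine and 100% = untreated DMSO cell wells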); conditions: CellTiter-Glo, 60 h, at 10 µM, active compounds read low
[5] = growth suppression of PTEN-deleted HCT116, pilot screen, cell-based, HCT116 clonal line, CellTiter-Glo (AID 824;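 active = viability at or below 27.92% in each of two runs, the all-compound median minus 4 SD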;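 note: 0% = 20 µM Hyamine control and 100% = vehicle cell control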); conditions: 60 h, at 10 µM, active compounds read low
[6] = inhibitors of the yeast RAM network, pilot screen, dse1pr::URA3 reporter, 5-FOA selection (AID 869;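 active = inhibition over a set limit, the all-compound mean plus 3 SD, in both replicate runs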;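 note: 0% = DMSO wells with no growth and 100% = 10 µM 1-NA-PP1 with full growth; RAM network block rescues cells from 5-FOA so hits raise OD615 growth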); conditions: S. cerevisiae dse1pr::URA3 5-FOA growth, OD615, 2 d; at 10 µM; active compounds read high; strain carries analog-sensitive mutant Cbk1 kinase
[7] = RAM signaling pathway blockade in yeast – S. cerevisiae, Pdr1DBD-CYC8 efflux-inhibited sensitized strain, primary screen (AID 1298;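 active = RAM network inhibition above 8.4% in each of two replicates, 3 SD over the compound average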;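 note: 0% = DMSO untreated cells without growth and 100% = 10 µM 1-NA-PP1 full growth; higher means more yeast growth rescued from 5-FOA killing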); conditions: S. cerevisiae cbk1-as DSE1-URA3 strain, 5-FOA growth OD615, 2 d; at 50 µM; active compounds read high

COc1ccc(C2c3c(oc4ccccc4c3=O)C(=O)N2c2ccccn2)cc1 (configuration not stated)
inactive: growth inhibition [1] -12.9% | growth inhibition [2] -7.65% | viability increase [3] -0.92% | viability [4] 90.9% | viability [5] 91% | inhibition [6] 3.71% | RAM network inhibition [7] 4.85%

CN(C)C(CNC(=O)c1cccs1)c1cccnc1 (configuration not stated)
inactive: growth inhibition [1] -14.2% | growth inhibition [2] -20.4% | viability increase [3] -0.5% | viability [4] 105% | viability [5] 97.4% | inhibition [6] 3.75% | RAM network inhibition [7] 0.26%

O=c1c2c3c(sc2nc2n1CCCCC2)CCCC3
inactive: growth inhibition [1] -12.6% | growth inhibition [2] -15.5% | viability increase [3] -1.02% | viability [4] 90.4% | viability [5] 85.6% | inhibition [6] 0.635% | RAM network inhibition [7] 0.62%

COc1cc2c(cc1OC)CN(S(C)(=O)=O)CC2
inactive: growth inhibition [1] -0.905% | growth inhibition [2] -20.7% | viability increase [3] -2.27% | viability [4] 110% | viability [5] 94.7% | inhibition [6] 1.33% | RAM network inhibition [7] 1.26%

Cc1cc(Nc2cc(C)on2)n2ncnc2n1
inactive: growth inhibition [1] 2.33% | growth inhibition [2] -10% | viability increase [3] -1.14% | viability [4] 106% | viability [5] 99.8% | inhibition [6] 0.195% | RAM network inhibition [7] 2.24%

CCOc1ccc(Oc2nc(NCC(C)C)nc(OC)n2)nn1
inactive: growth inhibition [1] -8.33% | growth inhibition [2] 5.96% | viability increase [3] 0.16% | viability [4] 94.8% | viability [5] 91.5% | inhibition [6] 2.14% | RAM network inhibition [7] -1.03%

Cn1c2c(c(=O)n(C)c1=O)CN(Cc1ccco1)CN2
inactive: growth inhibition [1] -2% | growth inhibition [2] 5.18% | viability increase [3] -2.84% | viability [4] 95.2% | viability [5] 97.7% | inhibition [6] -0.115% | RAM network inhibition [7] -0.06%

Cc1ccc(CC2C(=O)N(c3ncccn3)C(=O)C2C)cc1 (configuration not stated)
inactive: growth inhibition [1] -5.95% | growth inhibition [2] -9.6% | viability increase [3] 0.74% | viability [4] 104% | viability [5] 93.1% | inhibition [6] 0.685% | RAM network inhibition [7] 1.72%

O=C(NCc1cccnc1)NC1(c2ccccc2)CC1
inactive: growth inhibition [1] -2.17% | growth inhibition [2] -17.7% | viability increase [3] 0.15% | viability [4] 106% | viability [5] 100% | inhibition [6] 0.49% | RAM network inhibition [7] 0.4%

Cc1ccccc1NC(=O)c1cnn(-c2ccccc2)c1NC(=O)c1ccco1
inactive: growth inhibition [1] -12.6% | growth inhibition [2] -3.13% | viability increase [3] -0.49% | viability [4] 103% | viability [5] 98.2% | inhibition [6] 0.855% | RAM network inhibition [7] 1.65%

CCC1(C)OC(=O)N2CCc3c(C)[nH]c4c(C)ccc(c34)C21C (configuration not stated)
inactive: growth inhibition [1] -14.7% | growth inhibition [2] -17.8% | viability increase [3] -1.6% | viability [4] 95.9% | viability [5] 91.3% | inhibition [6] 2.15% | RAM network inhibition [7] 1.06%

CCN(CC)S(=O)(=O)c1ccc(C(=O)C(C#N)c2ccccn2)cc1 (configuration not stated)
inactive: growth inhibition [1] -12.8% | growth inhibition [2] -19.5% | viability increase [3] 1.28% | viability [4] 95.3% | viability [5] 102% | inhibition [6] 0.455% | RAM network inhibition [7] 5.32%

OC1CC(c2ccco2)NC2(CCCCC2)C1 (configuration not stated)
inactive: growth inhibition [1] -4.09% | growth inhibition [2] 1.06% | viability increase [3] -1.66% | viability [4] 97.2% | viability [5] 94.6% | inhibition [6] 0.39% | RAM network inhibition [7] 2.73%

CCc1cc(C(=O)Nc2ccccc2)cs1
inactive: growth inhibition [1] -8.2% | growth inhibition [2] 4.65% | viability increase [3] -0.18% | viability [4] 82.8% | viability [5] 90.9% | inhibition [6] 2.13% | RAM network inhibition [7] -2.13%

O=C(c1ccco1)N1CCN(c2nc3ccsc3c(=O)s2)CC1
inactive: growth inhibition [1] -0.135% | growth inhibition [2] 6.59% | viability increase [3] -3.19% | viability [4] 97.1% | viability [5] 94.3% | inhibition [6] 2.1% | RAM network inhibition [7] 5.38%

CCOc1ccc(NC(=O)CSc2nnc(Cn3c(=O)sc4ccccc43)n2C)cc1
inactive: growth inhibition [1] -5.25% | growth inhibition [2] -0.055% | viability increase [3] -2.49% | viability [4] 98% | viability [5] 103% | inhibition [6] 0.83% | RAM network inhibition [7] 7.78%

N#Cc1cccc(NC(=O)NCCc2c[nH]c3ccccc23)c1
inactive: growth inhibition [1] -17.4% | growth inhibition [2] 1.5% | viability increase [3] -4.55% | viability [4] 93.1% | viability [5] 90.2% | inhibition [6] -0.125% | RAM network inhibition [7] 4.4%

COC(=O)/C=C(\C)NC(=O)c1cccs1
inactive: growth inhibition [1] -1.38% | growth inhibition [2] 4.05% | viability increase [3] 0.51% | viability [4] 101% | viability [5] 97.5% | inhibition [6] -0.705% | RAM network inhibition [7] 0.06%

CC(C)C12CN3CC(C(C)C)(CN(C1)C31C(=O)Nc3ccccc31)C2=O (configuration not stated)
inactive: growth inhibition [1] -16.5% | growth inhibition [2] -17.8% | viability increase [3] -0.6% | viability [4] 90.3% | viability [5] 101% | inhibition [6] 1.05% | RAM network inhibition [7] 3.39%

Nc1nc2n(n1)C(c1ccco1)CC(c1ccc(F)cc1)N2 (configuration not stated)
inactive: growth inhibition [1] -0.245% | growth inhibition [2] 11.6% | viability increase [3] 1.69% | viability [4] 98.4% | viability [5] 101% | inhibition [6] 0.45% | RAM network inhibition [7] 4.49%

c1ccc(Cc2nnc3sc(-c4ccc5c(c4)OCCO5)nn23)cc1
active: growth inhibition [2] 55.8%
inactive: growth inhibition [1] 4.51% | viability increase [3] 0.47% | viability [4] 105% | viability [5] 93.5% | inhibition [6] 1.33% | RAM network inhibition [7] 12.8%

COC(=O)c1ccccc1NC(=O)c1cc(C2CC2)on1
inactive: growth inhibition [1] -8.38% | growth inhibition [2] 4.01% | viability increase [3] -3.29% | viability [4] 91.5% | viability [5] 90.8% | inhibition [6] 1.4% | RAM network inhibition [7] 5.95%

Cc1ccsc1C1C2=C(CC(C)(C)CC2=O)Nc2ncnn21 (configuration not stated)
inactive: growth inhibition [1] -13.7% | growth inhibition [2] 11.9% | viability increase [3] -4.49% | viability [4] 101% | viability [5] 102% | inhibition [6] 1.98% | RAM network inhibition [7] 4.28%

O=C(CSc1ccc2nnc(-c3ccccn3)n2n1)NCc1ccc2c(c1)OCO2
inactive: growth inhibition [1] -0.545% | growth inhibition [2] 21.4% | viability increase [3] -3.68% | viability [4] 91.6% | viability [5] 91.7% | inhibition [6] 2.51% | RAM network inhibition [7] 1.66%

Cc1cc(C)cc(N(CC(=O)NCc2ccco2)S(=O)(=O)c2c(C)noc2C)c1
inactive: growth inhibition [1] -22% | growth inhibition [2] -17.1% | viability increase [3] -4.19% | viability [4] 95.2% | viability [5] 84.5% | inhibition [6] 2.42% | RAM network inhibition [7] 5.53%

O=C(COc1ccc2c3c(c(=O)oc2c1)CCC3)c1ccc2c(c1)OCO2
inactive: growth inhibition [1] -8.44% | growth inhibition [2] -1.49% | viability increase [3] 2.35% | viability [4] 63.2% | viability [5] 65.1% | inhibition [6] 2.27% | RAM network inhibition [7] 7.83%

CCOC(=O)c1ccc(NC(=O)C23CCC(C)(C(=O)O2)C3(C)C)cc1 (configuration not stated)
inactive: growth inhibition [1] 1.15% | growth inhibition [2] 4.45% | viability increase [3] 1.07% | viability [4] 93.5% | viability [5] 101% | inhibition [6] -0.095% | RAM network inhibition [7] 5.33%

COc1cc(OC)cc(C(=O)Nn2cc(C(=O)N3CCN(C)CC3)c3ccccc3c2=O)c1
inactive: growth inhibition [1] -6.21% | growth inhibition [2] -7.65% | viability increase [3] -0.92% | viability [4] 105% | viability [5] 93.1% | inhibition [6] 1.17% | RAM network inhibition [7] 3.86%

Cc1ccc(O)c(C(=O)CC(=O)c2cccc(F)c2)c1
inactive: viability increase [3] -7.04% | viability [4] 40.6% | viability [5] 47.4% | inhibition [6] -0.695% | RAM network inhibition [7] -1.45%
active: growth inhibition [1] 35.8% | growth inhibition [2] 50%

Cc1nnc(SCc2ccc(Cl)cc2Cl)[nH]c1=O
inactive: growth inhibition [1] -11.1% | growth inhibition [2] 1.19% | viability increase [3] 0.05% | viability [4] 104% | viability [5] 99.1% | inhibition [6] 0.42% | RAM network inhibition [7] 4.49%

O=C(Nc1ccccc1C(=O)NC(Cc1c[nH]c2ccccc12)C(=O)O)c1ccco1 (configuration not stated)
inactive: growth inhibition [1] -11% | growth inhibition [2] -11.3% | viability increase [3] -2.96% | viability [4] 102% | viability [5] 97.1% | inhibition [6] 0.95% | RAM network inhibition [7] 2.94%

CC(c1ccccc1)N1CC(C(=O)N2CCN(c3ccccc3)CC2)CC1=O (configuration not stated)
inactive: growth inhibition [1] 0.43% | growth inhibition [2] 1.48% | viability increase [3] -1.1% | viability [4] 104% | viability [5] 101% | inhibition [6] 0.54% | RAM network inhibition [7] 4.4%

O=C(CCCOc1ccccc1)NCC1CCCO1 (configuration not stated)
inactive: growth inhibition [1] -3.87% | growth inhibition [2] -6.75% | viability increase [3] -2.68% | viability [4] 96.5% | viability [5] 91.5% | inhibition [6] 4.06% | RAM network inhibition [7] 0.83%

COc1ccc(Nc2nnc(Cc3ccccc3)c(=O)[nH]2)c(OC)c1
inactive: growth inhibition [1] -23.5% | growth inhibition [2] -17.1% | viability increase [3] 0.58% | viability [4] 93.5% | viability [5] 92.7% | inhibition [6] 1.52% | RAM network inhibition [7] 3.16%

O=C(C1Cc2ccccc2O1)N1CCCCC1 (configuration not stated)
inactive: growth inhibition [1] -0.465% | growth inhibition [2] 2.46% | viability increase [3] -1.5% | viability [4] 103% | viability [5] 101% | inhibition [6] 0.17% | RAM network inhibition [7] 4.37%

Cc1c(C(=O)NCC2CCCO2)oc2ccc(S(=O)(=O)N3CC(C)CC(C)C3)cc12 (configuration not stated)
inactive: growth inhibition [1] -2.38% | growth inhibition [2] 14.2% | viability increase [3] -4.71% | viability [4] 44.5% | viability [5] 38.1% | inhibition [6] 3.72% | RAM network inhibition [7] 4.28%
